# Laboratory results reported in ChEMBL document CHEMBL2177027, “Exploring the directionality of 5-substitutions in a new series of 5-alkylaminopyrazolo[4,3-e]1,2,4-triazolo[1,5-c]pyrimidine as a strategy to design novel human a(3) adenosine receptor antagonists” (J Med Chem, 2012).
# pKi: −log10 of the molar value.
# Columns and labels:
# [1] = Selectivity ratio of Ki for human adenosine A1 receptor expressed in CHO cell membrane to Ki for human adenosine A2A receptor expressed in CHO cell membrane; type: cell-based
# Adenosine receptor A1 = target: T1, Adenosine receptor A1 (Homo sapiens, UniProt P30542); test: Displacement of [3H]CCPA from human adenosine A1 receptor expressed in CHO cell membrane; type: cell membranes
# T1 sequence (P30542 whole entry): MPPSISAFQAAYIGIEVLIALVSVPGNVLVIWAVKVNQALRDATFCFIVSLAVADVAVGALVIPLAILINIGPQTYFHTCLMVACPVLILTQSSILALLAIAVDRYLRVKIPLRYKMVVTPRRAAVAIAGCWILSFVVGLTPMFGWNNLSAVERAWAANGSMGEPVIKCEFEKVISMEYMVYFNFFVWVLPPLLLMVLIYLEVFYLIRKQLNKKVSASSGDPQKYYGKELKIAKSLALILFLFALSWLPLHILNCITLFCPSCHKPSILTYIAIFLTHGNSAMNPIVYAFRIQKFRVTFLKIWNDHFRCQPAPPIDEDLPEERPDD
# In short: (§1)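 CHO cells stably transfected with the human receptor subtype. Membranes were prepared by a 1000g spin to clear fragments and nuclei, then pelleted from the supernatant at 100 000g. Pellet was resuspended in the respective binding buffer, frozen in liquid nitrogen and stored until radioligand competition binding.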
# Adenosine receptor A3 = target: T2, Adenosine receptor A3 (Homo sapiens, UniProt P0DMS8); test: Displacement of [3H]NECA from human adenosine A3 receptor expressed in CHO cell membrane; type: cell membranes; in short: as §1
# T2 sequence (P0DMS8 whole entry): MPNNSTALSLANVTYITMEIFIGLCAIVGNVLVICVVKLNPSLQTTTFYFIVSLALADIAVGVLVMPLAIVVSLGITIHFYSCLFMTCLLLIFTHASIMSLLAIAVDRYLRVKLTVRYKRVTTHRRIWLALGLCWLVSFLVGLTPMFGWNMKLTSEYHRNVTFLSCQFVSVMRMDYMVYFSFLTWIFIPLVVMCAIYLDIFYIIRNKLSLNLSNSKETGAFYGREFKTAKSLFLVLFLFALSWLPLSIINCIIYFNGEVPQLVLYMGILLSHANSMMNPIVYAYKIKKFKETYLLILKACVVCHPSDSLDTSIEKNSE
# Adenosine receptor A2b = target: T3, Adenosine receptor A2b (Homo sapiens, UniProt P29275); test: Antagonist activity at human adenosine A2B receptor expressed in CHO cells assessed as NECA-induced adenylate cyclase activity; type: functional, cell-based
# T3 sequence (P29275 whole entry): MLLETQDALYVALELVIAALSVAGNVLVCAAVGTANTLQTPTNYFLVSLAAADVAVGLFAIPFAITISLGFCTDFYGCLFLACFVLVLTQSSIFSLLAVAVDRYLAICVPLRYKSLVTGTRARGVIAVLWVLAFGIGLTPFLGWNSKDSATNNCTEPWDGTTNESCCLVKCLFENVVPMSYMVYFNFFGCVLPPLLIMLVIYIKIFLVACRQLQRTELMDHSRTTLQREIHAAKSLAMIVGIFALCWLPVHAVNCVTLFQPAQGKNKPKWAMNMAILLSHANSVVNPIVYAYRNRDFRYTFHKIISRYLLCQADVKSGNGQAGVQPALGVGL
# In short: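 Membranes from stably transfected CHO cells made with a single high-speed spin of the homogenate. Incubated 20 min with about 150 000 cpm [α-³²P]ATP in mixture lacking EDTA and NaCl. IC50 taken from concentration-dependent inhibition of NECA-stimulated adenylyl cyclase using Hill equation.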
# Adenosine receptor A2a = Adenosine receptor A2a (Homo sapiens, UniProt P29274); test: Displacement of [3H]NECA from human adenosine A2A receptor expressed in CHO cell membrane; type: cell membranes; in short: as §1
# [2] = Selectivity ratio of Ki for human adenosine A2A receptor expressed in CHO cell membrane to Ki for human adenosine A3 receptor expressed in CHO cell membrane; type: cell-based
# [3] = target: Adenosine receptors; A1 & A3 (Homo sapiens) (UniProt P30542+P0DMS8); test: Selectivity ratio of Ki for human adenosine A1 receptor expressed in CHO cell membrane to Ki for human adenosine A3 receptor expressed in CHO cell membrane; type: cell-based
# Adenosine receptor A2a, sequence (P29274 whole entry): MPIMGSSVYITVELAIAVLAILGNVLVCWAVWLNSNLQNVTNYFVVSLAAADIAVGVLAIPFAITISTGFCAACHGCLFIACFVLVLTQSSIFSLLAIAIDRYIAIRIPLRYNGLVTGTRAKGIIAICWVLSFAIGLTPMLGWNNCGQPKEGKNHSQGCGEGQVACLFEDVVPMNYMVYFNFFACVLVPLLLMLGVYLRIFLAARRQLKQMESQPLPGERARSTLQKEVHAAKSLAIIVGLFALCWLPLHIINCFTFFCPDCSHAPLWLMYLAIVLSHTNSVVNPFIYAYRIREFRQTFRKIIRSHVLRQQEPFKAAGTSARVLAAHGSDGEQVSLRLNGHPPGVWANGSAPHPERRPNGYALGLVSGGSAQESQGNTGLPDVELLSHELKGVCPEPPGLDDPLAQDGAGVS
SMILES,pKi (Adenosine receptor A1),pKi (Adenosine receptor A3),pKi (Adenosine receptor A2b),pKi (Adenosine receptor A2a),Ratio Ki [3],Ratio Ki [1],Ratio Ki [2]
COc1ccc(CNc2nc3nn(C)cc3c3nc(-c4ccco4)nn23)cc1,6.35,8.16,5.01,6.75,63.9,2.5,25.6
Cn1cc2c(nc(NCc3ccc(C(F)(F)F)cc3)n3nc(-c4ccco4)nc23)n1,5.91,7.83,< 5.52,6.61,82.5,5.02,16.4
Cn1cc2c(nc(NCCCCCO)n3nc(-c4ccco4)nc23)n1,6.28,6.87,< 5.00,6.91,3.86,4.23,0.91
CCN(CC)c1nc2nn(C)cc2c2nc(-c3ccco3)nn12,5.84,7.02,< 5.00,6.10,15.1,1.82,8.29
Cn1cc2c(nc(NCc3ccccc3)n3nc(-c4ccco4)nc23)n1,6.28,8.60,5.48,7.04,212,5.79,36.5
CN(Cc1ccccc1)c1nc2nn(C)cc2c2nc(-c3ccco3)nn12,6.25,7.74,< 5.00,5.97,31.4,0.52,60
Cn1cc2c(nc(NC3C4CC5CC(C4)CC3C5)n3nc(-c4ccco4)nc23)n1 (configuration not stated),6.12,7.73,< 5.00,6.07,39.9,0.88,45.1
Cn1cc2c(nc(NCCc3ccccc3)n3nc(-c4ccco4)nc23)n1,6.13,7.28,5.55,7.34,13.9,15.9,0.87
Cn1cc2c(nc(N3CCOCC3)n3nc(-c4ccco4)nc23)n1,5.62,6.29,< 5.00,5.78,4.71,1.45,3.25
CN(c1nc2nn(C)cc2c2nc(-c3ccco3)nn12)C1CCCCC1,5.99,7.49,< 5.00,5.56,31.2,0.37,83.5
Cn1cc2c(nc(NC3CCCCC3)n3nc(-c4ccco4)nc23)n1,6.78,8.07,5.20,6.63,19.4,0.71,27.2
CCCCCN(CCCCC)c1nc2nn(C)cc2c2nc(-c3ccco3)nn12,5.48,6.08,< 5.00,5.13,4.04,0.44,9.09
CCCCCC(C)Nc1nc2nn(C)cc2c2nc(-c3ccco3)nn12 (configuration not stated),6.61,8.06,5.12,6.35,28.8,0.56,51.7
Cn1cc2c(nc(NC(CO)CO)n3nc(-c4ccco4)nc23)n1,6.19,6.27,< 5.00,6.22,1.19,1.07,1.11
C[C@@H](Nc1nc2nn(C)cc2c2nc(-c3ccco3)nn12)c1ccccc1,6.02,8.43,4.91,7.42,255,24.7,10.3
Cn1cc2c(nc(N3CCCC3)n3nc(-c4ccco4)nc23)n1,6.48,7.45,< 5.00,6.88,9.24,2.48,3.72
Cn1cc2c(nc(NCCCCCCO)n3nc(-c4ccco4)nc23)n1,6.32,6.81,< 5.00,6.96,3.1,4.43,0.7
Cn1cc2c(nc(NCC3CCCCC3)n3nc(-c4ccco4)nc23)n1,6.10,7.33,5.02,6.09,17,0.98,17.2
Cn1cc2c(nc(NC3CCCCCC3)n3nc(-c4ccco4)nc23)n1,6.65,7.81,5.18,6.47,14.5,0.66,21.8
COc1ccc(CNc2nc3nn(C)cc3c3nc(-c4ccco4)nn23)cc1OC,5.57,7.68,< 5.52,7.19,129,42.3,3.04
Cn1cc2c(nc(NC(c3ccccc3)c3ccccc3)n3nc(-c4ccco4)nc23)n1,6.77,9.08,< 5.00,6.05,204,0.19,1080

# More lines, main results first:
pKi (Adenosine receptor A1),pKi (Adenosine receptor A3),pKi (Adenosine receptor A2b),pKi (Adenosine receptor A2a),Ratio Ki [3],SMILES,Ratio Ki [1],Ratio Ki [2]
6.67,6.62,5.03,6.81,0.88,Cn1cc2c(nc(NCCCO)n3nc(-c4ccco4)nc23)n1,1.37,0.64
6.01,6.89,< 5.00,5.49,7.55,Cn1cc2c(nc(NC(C)(C)CC(C)(C)C)n3nc(-c4ccco4)nc23)n1,0.3,24.8
6.68,7.16,5.76,6.95,3,Cn1cc2c(nc(NC3CC3)n3nc(-c4ccco4)nc23)n1,1.84,1.63
6.43,6.45,< 5.52,6.87,1.05,CC(O)CNc1nc2nn(C)cc2c2nc(-c3ccco3)nn12 (configuration not stated),2.76,0.38
6.88,8.28,5.41,6.61,25,CCC(C)Nc1nc2nn(C)cc2c2nc(-c3ccco3)nn12 (racemic),0.53,47.4
6.66,7.20,< 5.00,6.68,3.48,CCC(CO)Nc1nc2nn(C)cc2c2nc(-c3ccco3)nn12 (configuration not stated),1.06,3.29
6.22,7.35,5.67,6.68,13.6,CCNc1nc2nn(C)cc2c2nc(-c3ccco3)nn12,2.9,4.68
5.62,6.61,< 5.00,6.39,9.76,COCCNc1nc2nn(C)cc2c2nc(-c3ccco3)nn12,5.9,1.65
5.71,7.20,5.68,6.43,30.4,CNc1nc2nn(C)cc2c2nc(-c3ccco3)nn12,5.24,5.8
6.48,7.47,5.01,6.41,9.76,CC(C)Nc1nc2nn(C)cc2c2nc(-c3ccco3)nn12,0.86,11.4
